Experiment: Toxicity liver stage against HepG2, at 10uM
Assay type: cell-based
Design: test concentration 10 uM, cell line HepG2-A16-CD81EGFP
Settings: human, HepG2-A16-CD81EGFP cells; read-out: INHIBITION
Procedure, shortened: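 Uninfected HepG2-A16-CD81EGFP cells, 3 × 10^3 per well, 1536-well, plated on prespotted compound at 10 μM final, parasite-free screening media added to match infected plates; puromycin 10 μM positive, DMSO 0.5% negative; run in parallel with 48 h PbLuc assay at 37 °C, 5% CO2; viability by CellTiter-Glo luminescence, normalized to controls.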

Structure (SMILES) | cytotoxicity at 10 µM [%]
Cc1nn(CC(O)CN2CCc3ccccc3C2)c(=O)c(C#N)c1C (stereo not given) | 8.27
O[C@@H]1C[C@@H](c2nc(-c3ccccc3)no2)N(CC2CCCCC2)C1 | -2.74
CC1(C)CNC(=O)CN(C(=O)Cc2ccccc2)C1 | -6.92
O=C(Cc1cnc(-n2cccc2)s1)NCCCO | -3.14
Cc1n[nH]c2nc(-c3cccc(Cl)c3)cc(C(=O)O)c12 | -1.05
O=c1ccc(-n2ccnc2)nn1CCNS(=O)(=O)c1ccc(F)c(Cl)c1 | -4.39
CC(C)NC(=O)[C@]12COC[C@H]1CN(Cc1cnn(C)c1)C2 | 3.63
O=c1[nH]c2nc(N3CCSCC3)ncc2c(=O)n1-c1ccc(F)cc1 | 9.82
O=c1cc2c(nn1CN1CCOCC1)CCC2 | 1.31
Cn1cnc2c1C(COCC1CC1)CN(Cc1ccsc1)C2 (stereo not given) | -5.07
Cc1ccc(NC(=O)c2cccc(OCc3nnnn3C)c2)nc1 | 4.4
CC1(C(N)=O)CN(CC2CCC2)CCO1 (stereo not given) | 2.04
CNC(=O)c1cc(C)nc(C2(C)CCCN2c2cc(C)ncn2)n1 (stereo not given) | 2.15
Cc1nccn1CCNC(=O)C1(C)CC(c2ccccc2)=NO1 (stereo not given) | 8.46
COc1ccccc1CNC(=O)c1ccccc1-n1cnc(CN)c1 | -10.6
CC(O)c1cn(Cc2ccccc2)nn1 (stereo not given) | 7.62
CCc1cc2c(N3CCCC(c4ccn[nH]4)C3)ncnc2s1 (stereo not given) | 15.7
COc1ccc(C(CN2CCN(C)CC2)Nc2ncccn2)cc1 (stereo not given) | 5.54
COCCNc1nc(-c2ccc(S(=O)(=O)N3CCCCC3)cc2)cs1 | -42
Cn1cc(CCC(=O)NCc2ccccc2OC(C)(C)C)cn1 | 6.67
COCCN1CC(=O)N(C(C)C)C(C)(C)C1 | 1.31
Cc1cccn2cc(CN3CCC(N4CCN(C)C4=O)CC3)nc12 | 7.31

Structure (SMILES) | cytotoxicity at 10 µM [%]
CCCc1c(C(=O)N2CCN(c3cnccn3)CC2)cnn1C | 9.77
O=C(NCc1cc(F)ccc1F)Nc1ccn(CC(F)F)n1 | -3.06
CC(C)C(NCc1ccc(Cn2cncn2)cc1)c1ccccc1 (stereo not given) | 4.1
N#CCCN(CC1CCOC1)Cn1ccc(-c2ccsc2)n1 (stereo not given) | -2.68
Cc1csc(C(C)(C)NCCNS(C)(=O)=O)n1 | 4.61
O=C(NCC1CCS(=O)(=O)C1)c1ccco1 (stereo not given) | -7
COCCn1cc(NC(=O)N(CCC(N)=O)Cc2ccccc2)cn1 | -4.72
COc1ccc2cc(C(=O)NCCc3nc(C)no3)[nH]c2c1 | 9.63
CCc1nccn1C1CCCN(C(=O)CCc2nc(C(C)C)no2)C1 (stereo not given) | 5.93
O=C(Nc1nncs1)N1CCC(c2ccc(O)cc2)CC1 | -7.55
OCCOc1ccc(NCc2cccc3cn[nH]c23)cn1 | -4.13
Cc1ccc(S(=O)(=O)NCCNC(=O)c2ccoc2)cc1C | -3.26
CCC(O)CN1CCN(C(=O)c2cnn(-c3ccccc3F)c2)CC1 (stereo not given) | -3.69
COc1ccc(C(=O)N(CCC#N)Cc2ccccn2)cc1 | 13.1
CCC(CC)c1cc(CNC(=O)N2CCCC(c3ncc[nH]3)C2)on1 (stereo not given) | -2.02
CC(C)C(O)C(C)(C)CNC(=O)NCc1ccc(-n2cncn2)cc1 (stereo not given) | -8.14
Cn1cc(Br)c(=O)c(NS(=O)(=O)c2ccccc2F)c1 | -2.62
CCN(C(=O)COc1nc(C(C)(C)C)no1)C1CC1 | 3.2
COc1ccc2cccc(CC(=O)NCc3n[nH]c(=O)[nH]3)c2c1 | -3.22
O=C(NCCCO)Nc1cccc(C[S+]([O-])Cc2ccccc2)c1 (stereo not given) | -1.06
NC(=O)Cn1ccc(NC(=O)C2(c3cccc(Cl)c3)CC2)n1 | 0.217
CCOc1ccccc1CNC(=O)N(CC)C(C)c1cccnc1 (stereo not given) | -3.64

Structure (SMILES) | cytotoxicity at 10 µM [%]
O=C(Nc1cc(Cl)ccc1Cl)NC1CCN(C2CCOC2)CC1 (stereo not given) | 6.8
CSC(C)C(=O)N1CCN(CCO)CC1 (stereo not given) | -6.69
COC(=O)C(C)(C)S(=O)(=O)c1ccc(Br)cc1 | 5.25
COCCCOC1CN(C(=O)c2[nH]nc3c2CCCC3)C1 | 8.11
CC(=O)c1cc(C(=O)NC2(c3ccc(Br)cc3)CC2)n(C)c1 | 5.78
Cc1cc(C)c(CNc2cnc3ccccc3n2)c(=O)[nH]1 | 41.8
CC(Cn1ccnc1)NS(=O)(=O)Cc1ccc(F)cc1 (stereo not given) | 5.36
CN(CCn1cccn1)S(=O)(=O)c1ccc(C#N)cc1 | -4.81
COc1cccc(OCc2nnc3n2N=C(C(C)(C)C)CS3)c1 | 4.4
CC(Cn1cccn1)NCc1csc(-c2ccc(F)cc2)n1 (stereo not given) | -67.9
COc1ccccc1OCC(=O)Nc1ncccc1Cl | -3.61
Cn1nc2c(cc1=O)CN(CCc1nc3ccccc3c(=O)[nH]1)CC2 | -10.9
O=C(CCN1CCC(C(=O)c2cc(F)ccc2F)CC1)NC1CC1 | -7.74
Cc1nnc2n1CCN(C(=O)c1cn(-c3ccccc3Cl)nn1)C2 | -4.55
Cc1nnc([C@@]23CCO[C@@H]2CCN(S(=O)(=O)c2cccnc2)C3)o1 | -103
O=C(c1ccncc1)N1CCc2c(COCC3CC3)cncc2C1 | -78.7
Cn1cc(-c2cnc(N3CCOCC3)nc2)cc1C(=O)NC1CC1 | -80.4
CCC(CC)NC(=O)c1ccc2nnc(C3CCN(S(C)(=O)=O)C3)n2c1 (stereo not given) | 3.25
CCCc1nccn1-c1cccc(CN2CCCC2)c1 | -4.87
CCCC1C=CCN1C(=O)c1cc(COc2ccccc2)[nH]n1 (stereo not given) | 9.8
CN(C)C(C(=O)NCC(F)(F)F)c1cccc(F)c1 (stereo not given) | -2.49
CC(C)N1CC(C(=O)N2CCN(CCn3cccc3)CC2)CC1=O (stereo not given) | -4.97

Structure (SMILES) | cytotoxicity at 10 µM [%]
CCc1nc(N2CCCC(CO)(CCOC)C2)ncc1C (stereo not given) | 4.93
O=C(CCc1cc2n(n1)CCN(CCCn1cccc1)C2)N1CCCC1 | -15.4
O=C(CCc1cc(Cl)no1)N1CCN(CCn2cncn2)CC1 | -1.84
Cc1nc2c(c(=O)[nH]1)CN(C(=O)CC[C@@H]1CCCN3CCCC[C@H]13)C2 | 17
CCN1CCC(CNC(=O)C(c2ccc(F)cc2)N(C)C)(N(C)C)CC1 (stereo not given) | -0.288
O=C(Cn1cccn1)N1CCc2[nH]nc(-c3ccc4c(c3)OCO4)c2C1 | -153
O=C(COc1cccc(F)c1)N1C[C@@H](CN2CCCC2)C[C@H](CO)C1 | 3.94
COCCC1(CO)CCCN(C(=O)CCC(F)(F)F)C1 (stereo not given) | -2.86
O=C(O)c1ccc(CNC(=O)C2CCN(Cc3ccco3)CC2)s1 | -0.861
C=C(C)COc1ccc(C(=O)N(C)C(C)c2ccon2)cc1 (stereo not given) | 4.18
Cn1cc(CN2CC[C@@H]3[C@@H](CCC(=O)N3CCc3ccccc3)C2)cn1 | -1.45
CCNC(=O)[C@@H]1C[C@H](N)CN1C(=O)Cc1cc(C)ccc1C | 2.43
Fc1ccc(Cn2ncc3c2CN(c2ncccn2)C3)cc1 | 1.5
Cn1cc(-c2ccnc(NCC3CCN(Cc4ccccc4)C3)n2)cn1 (stereo not given) | -130
COCC(NC1CCN(CC(C)C)CC1)c1ccnn1C (stereo not given) | 4.22
Cc1ccc(C(C(=O)O)N2CCCN(Cc3ccccn3)CC2)c(F)c1 (stereo not given) | -1.62
CN1CCCC2(CCN(S(=O)(=O)c3ccc(-c4cnco4)s3)C2)C1=O (stereo not given) | 5.84
COc1ccc(F)c(F)c1C(=O)N1C[C@@H](CN(C)CCO)[C@@H](CO)C1 | -1.02
CN(C)CCC1CCCCN1Cc1cnn(C)c1C1CC1 (stereo not given) | 2.84
Cc1ccc(C)c2c(O)cc(CN3CCNC(=O)C3C)nc12 (stereo not given) | -1.66
COc1ccc(NC(=O)Cn2nc(C)c(C)cc2=O)cc1Cl | -6.47
COc1ccc(NC(=O)Cn2nc(C)c(C)cc2=O)cc1 | 4.2

Structure (SMILES) | cytotoxicity at 10 µM [%]
CS(=O)(=O)N1CCC(Oc2ccc(C(=O)NC3CCOC3)cc2Cl)CC1 (stereo not given) | -4.88
Cc1nnc(CNCC2(O)CCCN(Cc3ccc(F)c(F)c3)C2=O)[nH]1 (stereo not given) | -6.79
COc1ccc(CC2(C(=O)O)CCN(c3nc(C)ncc3C)CC2)cc1 | -21.8
CN1CCN(Cc2nc3ccccc3[nH]2)[C@H]2CS(=O)(=O)C[C@H]21 | 20.5
O=C1OC2(CCN(C3CCCOC3)CC2)CN1CCc1ccccc1 (stereo not given) | -17.5
Cc1ccc(C#N)c(N2CCC(c3nccn3CCN(C)C)CC2)n1 | -5.47
COCc1nc(C(=O)NS(=O)(=O)c2ccc(F)cc2F)cs1 | -8.51
CCn1ccnc1CN1CCCN(C(=O)c2csc(C)n2)CC1 | -2.84
CCOCC(O)CN1CCN(C(=O)c2cc(F)ccc2C)CC1 (stereo not given) | -6.69
CC(=O)NCc1ccc(C(=O)N2CCCC2c2cnn(C)c2)o1 (stereo not given) | -8.67
COc1cccc(CNC(=O)N2CCN(Cc3cc(C)on3)CC2)c1 | -1.58
CCc1noc(C(C)N2CCC(C(=O)Nc3cnn(CC)c3)CC2)n1 (stereo not given) | 2.21
CN1CCc2c(C#N)c(NCC3CCCO3)n3cnnc3c2C1 (stereo not given) | 4.48
CC1CCN(CC(=O)NC2CCN(C(C)c3ccccc3)CC2)CC1 (stereo not given) | -6.36
CNC(=O)C1(N2CCC[C@H]2C(=O)NC2CCCCC2)CCOCC1 | -1.25
Cc1cc(C[C@@H]2CCC[C@H]2NCc2cc(F)ccc2F)on1 | -5.72
c1ccc(CN2CC[C@@H]3O[C@@H](COCCN4CCCC4)CC[C@@H]32)nc1 | -80.6
Cc1ccc(CN2C[C@@H]3COC[C@H](NS(C)(=O)=O)[C@@H]3C2)s1 | 0.354
CC(=O)N1[C@H](Cn2cncn2)C[C@@H]2CN(CC3CC3)CC[C@@H]21 | -3.64
CCCC(=O)N1CC[C@@H]2[C@H](CC1)N(Cc1cccnc1)CCS2(=O)=O | -8.63
N#Cc1cccc(CN2CCC3(CC2)CC(c2ccncc2)C(=O)N3)c1 (stereo not given) | 3.44
O=C([C@H]1COC[C@H]2CN(C3CCOCC3)C[C@H]21)N1CCCO1 | -4.68
